For data set [1], the system named is NC(=O)c1ccc[n+]([C@@H]2O[C@H](COP(=O)([O-])OP(=O)(O)OC[C@H]3O[C@@H](n4cnc5c(N)ncnc54)[C@H](O)[C@@H]3O)[C@@H](O)[C@H]2O)c1. Briefly: In vitro inhibitory activity against bovine liver glutamate dehydrogenase (GDH).
For data set [2] the test system is unchanged. Description: In vitro inhibitory activity against pig heart lactate dehydrogenase (LDH). As to conditions: Sus scrofa. In outline:
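Pig heart enzymes (cytoplasmic MDH or LDH, from ammonium sulfate suspension) assayed in 0.05 M Tris HCl pH 9.0, with NAD as substrate; rates from NADH appearance by A340 (ε 6.22 mM⁻¹cm⁻¹) or fluorescence calibrated against NADH standards. Run at least in duplicate; kinetic constants from Lineweaver-Burk plots by linear regression.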

Data set [3] shares this test system. Description: In vitro inhibitory activity against horse liver Alcohol dehydrogenase. As to conditions: Equus caballus.

Sequence of Alcohol dehydrogenase (Equus caballus) (P00328 whole entry, looked up): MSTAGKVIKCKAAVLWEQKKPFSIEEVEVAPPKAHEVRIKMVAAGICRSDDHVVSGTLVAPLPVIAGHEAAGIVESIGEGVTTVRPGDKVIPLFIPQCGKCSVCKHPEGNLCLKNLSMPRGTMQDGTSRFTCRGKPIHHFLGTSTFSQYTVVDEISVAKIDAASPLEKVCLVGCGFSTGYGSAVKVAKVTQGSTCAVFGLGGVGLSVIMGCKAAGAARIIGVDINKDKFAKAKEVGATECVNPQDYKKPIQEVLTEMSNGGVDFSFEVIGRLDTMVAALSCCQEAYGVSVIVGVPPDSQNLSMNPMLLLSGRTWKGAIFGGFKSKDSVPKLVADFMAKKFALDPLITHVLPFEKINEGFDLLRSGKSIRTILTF
Sequence of Alcohol dehydrogenase (Equus caballus) (P00327 whole entry, looked up): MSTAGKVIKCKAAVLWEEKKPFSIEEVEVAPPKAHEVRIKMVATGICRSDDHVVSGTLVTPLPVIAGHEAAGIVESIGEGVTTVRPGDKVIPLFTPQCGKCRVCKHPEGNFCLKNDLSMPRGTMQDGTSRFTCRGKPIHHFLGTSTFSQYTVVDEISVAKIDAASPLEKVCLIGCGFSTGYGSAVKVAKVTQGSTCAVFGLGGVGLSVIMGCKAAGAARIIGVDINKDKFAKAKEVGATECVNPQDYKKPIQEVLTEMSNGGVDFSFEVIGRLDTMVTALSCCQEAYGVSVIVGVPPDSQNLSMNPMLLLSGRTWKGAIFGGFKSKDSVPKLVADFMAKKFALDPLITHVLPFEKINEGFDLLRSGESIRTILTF
Sequence of L-lactate dehydrogenase B chain (Sus scrofa), P00336 (P00336 whole entry): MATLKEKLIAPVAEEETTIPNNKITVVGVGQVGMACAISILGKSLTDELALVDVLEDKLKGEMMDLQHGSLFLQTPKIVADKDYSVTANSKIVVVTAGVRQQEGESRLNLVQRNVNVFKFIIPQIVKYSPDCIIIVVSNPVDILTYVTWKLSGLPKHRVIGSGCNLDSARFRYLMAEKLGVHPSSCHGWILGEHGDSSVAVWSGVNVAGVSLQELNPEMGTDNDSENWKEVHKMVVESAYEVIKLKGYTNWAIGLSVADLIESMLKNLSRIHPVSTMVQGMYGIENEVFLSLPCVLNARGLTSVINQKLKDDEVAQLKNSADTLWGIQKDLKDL
Sequence of Glutamate dehydrogenase 1, mitochondrial (Bos taurus), P00366 (P00366 whole entry): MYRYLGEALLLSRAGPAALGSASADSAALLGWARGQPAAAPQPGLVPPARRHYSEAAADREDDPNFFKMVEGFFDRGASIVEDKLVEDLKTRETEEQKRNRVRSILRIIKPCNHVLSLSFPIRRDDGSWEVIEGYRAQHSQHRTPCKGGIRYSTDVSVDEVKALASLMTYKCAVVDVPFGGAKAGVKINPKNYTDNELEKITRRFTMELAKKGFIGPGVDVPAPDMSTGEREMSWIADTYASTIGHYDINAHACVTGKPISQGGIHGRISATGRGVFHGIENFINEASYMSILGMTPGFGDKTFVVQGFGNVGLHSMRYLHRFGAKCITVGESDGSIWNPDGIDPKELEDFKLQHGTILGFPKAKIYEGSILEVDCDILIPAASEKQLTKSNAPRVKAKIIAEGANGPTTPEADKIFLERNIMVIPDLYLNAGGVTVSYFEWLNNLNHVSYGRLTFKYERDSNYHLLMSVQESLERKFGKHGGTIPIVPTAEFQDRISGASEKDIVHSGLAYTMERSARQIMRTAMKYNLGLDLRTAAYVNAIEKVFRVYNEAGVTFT

Take “Glutamate dehydrogenase 1, mitochondrial (Bos taurus), P00366”: in data set [1], the Michaelis-Menten constant (Km) (commonly the substrate concentration at which the rate is half of its maximum) stood at 20 µM.
Regarding “L-lactate dehydrogenase B chain (Sus scrofa), P00336”, the Km in data set [2] came to 84.4 µM.
As for “Alcohol dehydrogenase (Equus caballus) (from UniProt P00327+P00328)”, in data set [3], the Michaelis-Menten constant (Km) was determined as 22.3 µM.

These data come from ChEMBL document CHEMBL1124735, “Dehydrogenase binding by tiazofurin anabolites” (J Med Chem, 1990).
